Source: ChEMBL document CHEMBL1782036, “Atovaquone derivatives as potent cytotoxic and apoptosis inducing agents” (Bioorg Med Chem Lett, 2009)
Values belong to the compound of their own block, whether it stands above or below them.

Assays:
DU-145 [1] = assay: Growth inhibition of human DU145 cells after 72 hrs by MTT assay; format: functional, cell-based; conditions: DU-145, 72 h
Summary of the method: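 Du145 human prostate carcinoma cells were screened by MTT cell-growth inhibition assay. IC50 values are means of three experiments.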

IMR-90 = assay: Antiproliferative activity against human IMR90 cells after 72 hrs by MTT assay; format: cell-based; conditions: IMR-90, 72 h
HT-1080 = assay: Antiproliferative activity against human HT1080 cells after 72 hrs by MTT assay; format: functional, cell-based; conditions: HT-1080, 72 h
HT-29 = assay: Antiproliferative activity against human HT-29 cells after 72 hrs by MTT assay; format: functional, cell-based; conditions: HT-29, 72 h
[2] = Antiproliferative activity against human L78 cells after 72 hrs by MTT assay; format: functional, cell-based; conditions: L78, 72 h
MOLT-4 = assay: Antiproliferative activity against human MOLT4 cells after 72 hrs by MTT assay; format: functional, cell-based; conditions: MOLT-4, 72 h
OS-RC-2 = assay: Antiproliferative activity against human OS-RC2 cells after 72 hrs by MTT assay; format: functional, cell-based; conditions: OS-RC-2, 72 h
SGC-7901 = assay: Antiproliferative activity against human SGC7901 cells after 72 hrs by MTT assay; format: functional, cell-based; conditions: SGC-7901, 72 h
U-251 = assay: Antiproliferative activity against human U251 cells after 72 hrs by MTT assay; format: functional, cell-based; conditions: U-251, 72 h
A549 = assay: Antiproliferative activity against human A549 cells after 72 hrs by MTT assay; format: functional, cell-based; conditions: A549, 72 h
HeLa = assay: Antiproliferative activity against human HeLa cells after 72 hrs by MTT assay; format: functional, cell-based
HepG2 = assay: Antiproliferative activity against human HepG2 cells after 72 hrs by MTT assay; format: functional, cell-based; conditions: HepG2, 72 h
KB = assay: Antiproliferative activity against human KB cells after 72 hrs by MTT assay; format: functional, cell-based
MCF7 = assay: Antiproliferative activity against human MCF7 cells after 72 hrs by MTT assay; format: functional, cell-based; conditions: MCF7, 72 h
DU-145 [3] = assay: Induction of apoptosis in human DU145 cells at 5 uM assessed as live cell level after 72 hrs by AnnexinV conjugated 7- AAD staining by flow cytometry; format: functional
Summary of the method: (§1)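 Du145 cells were treated for 72 h and stained with Annexin V conjugate plus 7-AAD. Flow cytometry read PS externalization and membrane integrity, scoring cells as live (double negative), early apoptotic, or late apoptotic/necrotic (double positive). Untreated cells served as the control.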

DU-145 [4] = assay: Induction of apoptosis in human DU145 cells at 5 uM assessed as early apoptosis level after 72 hrs by AnnexinV conjugated 7- AAD staining by flow cytometry; format: functional; summary of the method: as §1
DU-145 [5] = assay: Induction of apoptosis in human DU145 cells at 5 uM assessed as late apoptosis/ necrotic cells level after 72 hrs by AnnexinV conjugated 7- AAD staining by flow cytometry; format: functional; summary of the method: as §1
DU-145 [6] = assay: Induction of apoptosis in human DU145 cells at 5 uM assessed as dead cell level after 72 hrs by AnnexinV conjugated 7- AAD staining by flow cytometry; format: functional
Summary of the method: (§2)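 Du145 human prostate carcinoma cells exposed to compound for 72 h, then stained with Annexin V and 7-AAD and analysed by flow cytometry. Annexin V detects phosphatidylserine externalised to the outer membrane leaflet, and 7-AAD enters only membrane-compromised cells. Dead cells were those positive for both stains. Untreated cells served as control.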

DU-145 [7] = assay: Induction of apoptosis in human DU145 cells at 10 uM assessed as live cell level after 72 hrs by AnnexinV conjugated 7- AAD staining by flow cytometry; format: functional; summary of the method: as §1
DU-145 [8] = assay: Induction of apoptosis in human DU145 cells at 10 uM assessed as early apoptosis level after 72 hrs by AnnexinV conjugated 7- AAD staining by flow cytometry; format: functional; summary of the method: as §1
DU-145 [9] = assay: Induction of apoptosis in human DU145 cells at 10 uM assessed as late apoptosis/ necrotic cells level after 72 hrs by AnnexinV conjugated 7- AAD staining by flow cytometry; format: functional; summary of the method: as §1
DU-145 [10] = assay: Induction of apoptosis in human DU145 cells at 10 uM assessed as dead cell level after 72 hrs by AnnexinV conjugated 7- AAD staining by flow cytometry; format: functional; summary of the method: as §2

Compound: COc1cccc2c1C(=O)c1c(O)c3c(c(O)c1C2=O)C[C@@](O)(C(=O)CO)C[C@@H]3O[C@H]1C[C@H](N)[C@H](O)[C@H](C)O1 [DOXORUBICIN]
- IC50 (IMR-90): 1 µM
- IC50 (HT-1080): 0.1 µM
- IC50 (HT-29): 1.3 µM
- IC50 [2]: 2.4 µM
- IC50 (MOLT-4): 0.002 µM
- IC50 (OS-RC-2): 5.4 µM
- IC50 (SGC-7901): 0.9 µM
- IC50 (U-251): 0.6 µM

Compound: O=C1C=C(N2CCN(c3ccccc3)CC2)C(=O)c2ccccc21
- IC50 (DU-145 [1]): 9.9 µM

Compound: O=C1C=C(N2CCN(c3ccccc3Cl)CC2)C(=O)c2ccccc21
- IC50 (DU-145 [1]): 2.9 µM
- IC50 (IMR-90): > 50 µM
- IC50 (A549): 10.3 µM
- IC50 (HeLa): 11.3 µM
- IC50 (HepG2): 11.1 µM
- IC50 (HT-1080): 15.4 µM
- IC50 (HT-29): 18.9 µM
- IC50 (KB): 3.7 µM
- IC50 [2]: 28.8 µM
- IC50 (MCF7): 10.3 µM
- IC50 (MOLT-4): > 50 µM
- IC50 (OS-RC-2): 8.9 µM
- IC50 (SGC-7901): 41.8 µM
- IC50 (U-251): 30.8 µM
- Activity (DU-145 [3]): 91.36%
- Activity (DU-145 [4]): 1.01%
- Activity (DU-145 [5]): 3.65%
- Activity (DU-145 [6]): 3.99%
- Activity (DU-145 [7]): 85.3%
- Activity (DU-145 [8]): 1.89%
- Activity (DU-145 [9]): 9.71%
- Activity (DU-145 [10]): 3.1%

Compound: O=C1C=C(N2CCC(c3ccc(Cl)cc3)CC2)C(=O)c2c(O)cccc21
- IC50 (DU-145 [1]): 2.6 µM
- IC50 (IMR-90): > 50 µM
- IC50 (A549): 17.2 µM
- IC50 (HeLa): 18.2 µM
- IC50 (HepG2): 5.4 µM
- IC50 (HT-1080): 22.4 µM
- IC50 (HT-29): 6.9 µM
- IC50 (KB): 14 µM
- IC50 [2]: 40.6 µM
- IC50 (MCF7): 20.5 µM
- IC50 (MOLT-4): > 50 µM
- IC50 (OS-RC-2): 5.2 µM
- IC50 (SGC-7901): > 50 µM
- IC50 (U-251): 6.1 µM
- Activity (DU-145 [3]): 52.14%
- Activity (DU-145 [4]): 7.22%
- Activity (DU-145 [5]): 35.95%
- Activity (DU-145 [6]): 4.69%
- Activity (DU-145 [7]): 1.95%
- Activity (DU-145 [8]): 8.88%
- Activity (DU-145 [9]): 87.96%
- Activity (DU-145 [10]): 1.21%

Compound: COc1cccc(N2CCN(C3=CC(=O)c4ccccc4C3=O)CC2)c1
- IC50 (DU-145 [1]): 15 µM

Compound: O=C1C(N2CCN(c3ccc(F)cc3)CC2)=CC(=O)c2c(O)cccc21
- IC50 (DU-145 [1]): 22.4 µM

Compound: Cc1ccccc1N1CCN(C2=CC(=O)c3cccc(O)c3C2=O)CC1
- IC50 (DU-145 [1]): 2.3 µM
- IC50 (IMR-90): > 50 µM
- IC50 (A549): 5.3 µM
- IC50 (HeLa): 7.2 µM
- IC50 (HepG2): 10.3 µM
- IC50 (HT-1080): 11 µM
- IC50 (HT-29): 2.8 µM
- IC50 (KB): 6.6 µM
- IC50 [2]: 15.1 µM
- IC50 (MCF7): 9.7 µM
- IC50 (MOLT-4): > 50 µM
- IC50 (OS-RC-2): 4.4 µM
- IC50 (SGC-7901): 5.3 µM
- IC50 (U-251): 10.2 µM
- Activity (DU-145 [3]): 69.54%
- Activity (DU-145 [4]): 3.89%
- Activity (DU-145 [5]): 15.49%
- Activity (DU-145 [6]): 11.08%
- Activity (DU-145 [7]): 18.75%
- Activity (DU-145 [8]): 18.28%
- Activity (DU-145 [9]): 59.33%
- Activity (DU-145 [10]): 3.64%

Compound: O=C1C=C(N2CCN(c3ccccc3Cl)CC2)C(=O)c2c(O)cccc21
- IC50 (DU-145 [1]): 2.3 µM
- IC50 (IMR-90): 16.9 µM
- IC50 (A549): 4.5 µM
- IC50 (HeLa): 7.2 µM
- IC50 (HepG2): 7.7 µM
- IC50 (HT-1080): 5.8 µM
- IC50 (HT-29): 1.4 µM
- IC50 (KB): 4.4 µM
- IC50 [2]: 5.2 µM
- IC50 (MCF7): 23.8 µM
- IC50 (MOLT-4): 27.6 µM
- IC50 (OS-RC-2): 2.5 µM
- IC50 (SGC-7901): 8.2 µM
- IC50 (U-251): 8 µM

Compound: COc1ccccc1N1CCN(C2=CC(=O)c3cccc(O)c3C2=O)CC1
- IC50 (DU-145 [1]): 1.8 µM
- IC50 (IMR-90): > 50 µM
- IC50 (A549): 3.6 µM
- IC50 (HeLa): 6.5 µM
- IC50 (HepG2): 3.9 µM
- IC50 (HT-1080): 5.1 µM
- IC50 (HT-29): 2.8 µM
- IC50 (KB): 2.8 µM
- IC50 [2]: 4.6 µM
- IC50 (MCF7): 5.6 µM
- IC50 (MOLT-4): 25.8 µM
- IC50 (OS-RC-2): 1.9 µM
- IC50 (SGC-7901): 6.8 µM
- IC50 (U-251): 4.4 µM
- Activity (DU-145 [3]): 46.26%
- Activity (DU-145 [4]): 5.88%
- Activity (DU-145 [5]): 42.79%
- Activity (DU-145 [6]): 5.08%
- Activity (DU-145 [7]): 23.55%
- Activity (DU-145 [8]): 10.13%
- Activity (DU-145 [9]): 62.93%
- Activity (DU-145 [10]): 3.4%

Continued, values first:

- IC50 (DU-145 [1]): 11.7 µM
Compound: O=C1C=C(N2CCN(c3ccc(F)cc3)CC2)C(=O)c2ccccc21

- IC50 (DU-145 [1]): 29.3 µM
Compound: O=C1C(O)=C([C@H]2CC[C@H](c3ccc(Cl)cc3)CC2)C(=O)c2ccccc21 [ATOVAQUONE]

- IC50 (DU-145 [1]): 7.3 µM
Compound: O=C1C=C(N2CCC(c3ccc(Cl)cc3)CC2)C(=O)c2ccccc21

- IC50 (DU-145 [1]): 5.7 µM
Compound: Cc1ccccc1N1CCN(C2=CC(=O)c3ccccc3C2=O)CC1

- IC50 (DU-145 [1]): 29.5 µM
Compound: O=C1C=C(N2CCN(c3ccc(Cl)cc3)CC2)C(=O)c2ccccc21

- IC50 (DU-145 [1]): 6 µM
Compound: O=C1C=C(N2CCC(c3ccccc3)CC2)C(=O)c2ccccc21

- IC50 (DU-145 [1]): 32.2 µM
Compound: O=C1C=C(N2CCN(c3ccc(F)c(Cl)c3)CC2)C(=O)c2ccccc21
